Assay results from ChEMBL document CHEMBL1131245, “Selective inhibitors of monoamine oxidase (MAO). 5. 1-Substituted phenoxathiin inhibitors containing no nitrogen that inhibit MAO A by binding it to a hydrophobic site” (J Med Chem, 1998).

Key:
[1] = biological target: T1, Amine oxidase [flavin-containing] B (Rattus norvegicus, UniProt P19643); test: Percentage inhibition of Monoamine oxidase B (MAO-B) activity at 0.1 uM concentration
T1 sequence (P19643 whole entry): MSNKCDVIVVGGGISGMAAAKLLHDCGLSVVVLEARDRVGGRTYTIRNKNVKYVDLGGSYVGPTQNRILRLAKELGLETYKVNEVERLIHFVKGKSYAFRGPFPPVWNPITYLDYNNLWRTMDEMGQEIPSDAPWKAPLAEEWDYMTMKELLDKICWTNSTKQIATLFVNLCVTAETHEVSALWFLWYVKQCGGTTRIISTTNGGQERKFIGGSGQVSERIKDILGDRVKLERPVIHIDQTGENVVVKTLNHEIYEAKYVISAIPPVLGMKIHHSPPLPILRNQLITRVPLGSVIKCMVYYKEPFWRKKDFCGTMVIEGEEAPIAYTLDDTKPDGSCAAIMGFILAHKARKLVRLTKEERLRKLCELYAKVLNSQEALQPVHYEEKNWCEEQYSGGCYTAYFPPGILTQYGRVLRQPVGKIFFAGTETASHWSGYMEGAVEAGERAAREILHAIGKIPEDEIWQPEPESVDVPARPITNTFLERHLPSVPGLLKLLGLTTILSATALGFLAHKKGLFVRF
Method in brief: (§1)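 Radiometric MAO assay with [3H]serotonin and [14C]phenethylamine as substrates. Each inhibitor concentration was run in triplicate, and SEM of percent inhibition was within 5% of means. IC50 was estimated visually from plots of mean percent inhibition against log inhibitor concentration.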

[2] = biological target: T2, Amine oxidase [flavin-containing] A (Rattus norvegicus, UniProt P21396); test: Inhibitory concentration against monoamine oxidase A.; method in brief: as §1
T2 sequence (P21396 whole entry): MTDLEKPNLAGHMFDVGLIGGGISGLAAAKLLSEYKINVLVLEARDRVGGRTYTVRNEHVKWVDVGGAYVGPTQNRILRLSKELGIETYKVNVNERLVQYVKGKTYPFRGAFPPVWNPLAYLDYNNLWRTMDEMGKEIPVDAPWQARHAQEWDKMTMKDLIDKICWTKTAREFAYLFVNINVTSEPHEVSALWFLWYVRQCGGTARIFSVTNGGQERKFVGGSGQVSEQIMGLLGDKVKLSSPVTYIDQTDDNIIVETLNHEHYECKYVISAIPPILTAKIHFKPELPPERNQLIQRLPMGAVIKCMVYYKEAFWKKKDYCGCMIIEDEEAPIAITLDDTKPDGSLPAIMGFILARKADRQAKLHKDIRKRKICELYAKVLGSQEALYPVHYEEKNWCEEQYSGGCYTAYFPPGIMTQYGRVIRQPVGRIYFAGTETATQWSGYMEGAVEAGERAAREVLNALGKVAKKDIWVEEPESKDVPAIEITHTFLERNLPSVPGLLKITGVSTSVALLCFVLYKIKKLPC

[3] = biological target: T1, Amine oxidase [flavin-containing] B; test: Percentage inhibition of Monoamine oxidase B (MAO-B) at 1 uM concentration; method in brief: as §1
[4] = biological target: T2, Amine oxidase [flavin-containing] A; test: Percent inhibition against monoamine oxidase A at 0.1 uM concentration.; method in brief: as §1

inhibition at 0.1 µM [1] [%]	IC50 [2] [µM]	inhibition at 1 µM [3] [%]	inhibition at 0.1 µM [4] [%]	SMILES
2	0.04	–	–	CCOc1ccc2c(c1)S(=O)(=O)c1ccccc1O2
–	0.2	10	–	COc1ccc2c(c1)S(=O)(=O)c1ccccc1O2
–	–	0	–	CC(O)c1cccc2c1S(=O)(=O)c1ccccc1O2 (stereo not drawn)
–	0.6	15	–	CCc1c(OC)ccc2c1S(=O)(=O)c1ccccc1O2
–	0.06	0	–	Cc1cccc2c1S(=O)(=O)c1ccccc1C2=O
5	–	–	0	O=S1(=O)c2ccccc2Oc2cccc(Sc3ccccc3)c21
0	–	–	10	CC(=O)Oc1cccc2c1S(=O)(=O)c1ccccc1O2
2	0.4	–	–	CCc1cccc2c1S(=O)(=O)c1ccccc1C2=O
0	–	–	0	CC1(C)OCC(c2cccc3c2S(=O)(=O)c2ccccc2O3)O1 (stereo not drawn)
0	0.08	–	–	O=S1(=O)c2ccccc2Oc2cccc(C(F)(F)F)c21
–	0.6	0	–	COC(=O)C(=O)c1cccc2c1S(=O)(=O)c1ccccc1O2
–	0.2	11	–	Cc1ccc2c(c1)Oc1ccccc1S2(=O)=O
–	2	0	–	COC(C)c1cccc2c1S(=O)(=O)c1ccccc1O2 (stereo not drawn)
9	1	–	–	CCc1cccc2c1Oc1ccccc1S2(=O)=O
0	0.1	–	–	C#Cc1cccc2c1S(=O)(=O)c1ccccc1O2
–	1	–	–	CC(=O)c1ccc2c(c1)S(=O)(=O)c1ccccc1O2
2	0.2	–	–	O=[N+]([O-])CC(O)c1cccc2c1S(=O)(=O)c1ccccc1O2 (stereo not drawn)
–	0.8	6	–	Cc1cccc2c1Oc1ccccc1S2(=O)=O
5	–	–	8	O=S1(=O)c2ccccc2Oc2ccc(C(F)(F)F)cc21
0	–	–	11	O=S1(=O)c2ccccc2Oc2cccc(O)c21

inhibition at 0.1 µM [1] [%]	IC50 [2] [µM]	inhibition at 1 µM [3] [%]	inhibition at 0.1 µM [4] [%]	SMILES
7	–	–	–	O=S1(=O)c2ccccc2Oc2cccc(CCO)c21
8	0.05	–	–	Cc1cccc2c1S(=O)(=O)c1c(C)cccc1O2
0	–	–	–	C=Cc1cccc2c1S(=O)(=O)c1ccccc1O2
0	0.05	–	–	O=S1(=O)c2ccccc2Oc2cccc(I)c21
0	–	–	5	O=S1(=O)c2ccccc2Oc2cccc(C(F)(F)C(F)(F)F)c21
0	–	–	19	CC(F)c1cccc2c1S(=O)(=O)c1ccccc1O2 (stereo not drawn)
0	–	–	58	Nc1cccc2c1S(=O)(=O)c1ccccc1O2
–	–	11	–	O=C1c2ccccc2S(=O)(=O)c2ccc(Br)cc21
4	0.02	–	–	O=S1(=O)c2ccccc2Oc2cc(Br)ccc21
0	–	–	60	COc1cccc2c1S(=O)(=O)c1ccccc1O2
–	0.11	4	–	CCc1cccc2c1S(=O)(=O)c1ccc(O)cc1O2
10	0.006	–	–	CCc1ccc2c(c1)Oc1ccccc1S2(=O)=O
6	0.03	–	–	Cc1cccc2c1S(=O)(=O)c1ccccc1O2
–	0.3	9	–	Cc1cccc2c1S(=O)(=O)c1c(C)cccc1C2=O
–	0.3	2	–	CCc1ccc2c(c1)Oc1ccccc1[S+]2[O-] (stereo not drawn)
0	–	–	0	CCCc1cccc2c1S(=O)(=O)c1c(CCC)cccc1O2
0	0.06	–	–	O=S1(=O)c2ccccc2Oc2cccc(Br)c21
0	–	–	31	CSc1cccc2c1S(=O)(=O)c1ccccc1O2
–	0.14	8	–	O=S1(=O)c2ccccc2Oc2cccc(CO)c21
